In ChEMBL document CHEMBL1255403, “Genetic dissection of azole resistance mechanisms in Candida albicans and their validation in a mouse model of disseminated infection” (2010):
Values after ≈ are worked out from the molar mass of the structure shown.

What was measured:
Type in all cases: functional
Candida albicans [1] = experiment: […] activity against Fluconazole resistant Candida albicans DSY3608 containing tac1delta/delta ERG11-1/ERG11-1 (TAC1-1) genotype by EUCAST standards based broth microdilution method sCandida albicans DSY294
Candida albicans [2] = experiment: […] activity against Fluconazole resistant Candida albicans DSY3752 containing (TAC1-5/TAC1-5 ERG11-1/ERG11-1) genotype by EUCAST standards based broth microdilution method sCandida albicans DSY294
Candida albicans [3] = experiment: (§1) Antibacterial activity against azole-susceptible Candida albicans DSY294 containing CIp10 to restore URA3 function infected in BALB/c mouse assessed as reduction in kidney microbial burden administered intraperitoneally 1 hr post bacterial challenge measured 3 days post infection
Procedure, shortened: (§2)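 At 72 h the left kidney was homogenised in saline and viable counts taken as log10 CFU/g. ED50 was the dose lowering the mean burden >1.5 log below controls.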

Candida albicans [4] = experiment: (§3) Antibacterial activity against azole-susceptible Candida albicans DSY294 containing CIp10 to restore URA3 function infected in BALB/c mouse assessed as weight change administered intraperitoneally 1 hr post bacterial challenge measured 3 days post infection
Procedure, shortened: (§4)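 Female BALB/c mice (18 to 22 g) infected i.v. with saline suspension of C. albicans grown overnight in NGY medium. […] Percentage body weight change over 3 days; ED50 = dose reducing mean weight change below 50% of controls.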

Candida albicans [5] = experiment: (§5) Antibacterial activity against azole-susceptible Candida albicans DSY294 containing CIp10 to restore URA3 function infected in BALB/c mouse assessed as effect on infection outcome score administered intraperitoneally 1 hr post bacterial challenge measured 3 days post infection
Procedure, shortened: (§6)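 Intravenous infection of female BALB/c mice with a strain-specific inoculum. […] ED50 was derived from the 3-day infection outcome score at 72 h.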

Candida albicans [6] = experiment: (§7) Antibacterial activity against azole-susceptible Candida albicans DSY294 containing CIp10 to restore URA3 function infected in BALB/c mouse administered intraperitoneally 1 hr post bacterial challenge measured 3 days post infection
Procedure, shortened: (§8)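 Female BALB/c mice (18–22 g) infected i.v. with a saline suspension of NGY-grown yeast. The challenge inoculum was strain-specific, set by pilot dose-finding. […] Endpoint at 72 h. Median of ED50s from kidney burden, weight change and outcome score.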

Candida albicans [7] = experiment: as §1, with “Fluconazole resistant” for “azole-susceptible”, “DSY296 overexpressing multidrug transporter gene CDR1 and CDR2 and containing ERG11 G464S mutation” for “DSY294”; procedure, shortened: as §2
Candida albicans [8] = experiment: as §3, with “Fluconazole resistant” for “azole-susceptible”, “DSY296 overexpressing multidrug transporter gene CDR1 and CDR2 and containing ERG11 G464S mutation” for “DSY294”
Candida albicans [9] = experiment: as §5, with “Fluconazole resistant” for “azole-susceptible”, “DSY296 overexpressing multidrug transporter gene CDR1 and CDR2 and containing ERG11 G464S mutation” for “DSY294”; procedure, shortened: as §6
Candida albicans [10] = experiment: as §7, with “Fluconazole resistant” for “azole-susceptible”, “DSY296 overexpressing multidrug transporter gene CDR1 and CDR2 and containing ERG11 G464S mutation” for “DSY294”; procedure, shortened: as §8
Candida albicans [11] = experiment: as §1, with “Fluconazole resistant” for “azole-susceptible”, “DSY3083 containing tac1delta/delta genotype” for “DSY294”; procedure, shortened: as §2
Candida albicans [12] = experiment: (§9) Antibacterial activity against Fluconazole resistant Candida albicans DSY3083 containing tac1delta/delta genotype containing CIp10 to restore URA3 function infected in BALB/c mouse assessed as weight change administered intraperitoneally 1 hr post bacterial challenge measured 3 days post infection
Candida albicans [13] = experiment: as §9, with “effect on infection outcome score” for “weight change”; procedure, shortened: as §6
Candida albicans [14] = experiment: Antibacterial activity against Fluconazole resistant Candida albicans DSY3083 containing tac1delta/delta genotype containing CIp10 to restore URA3 function infected in BALB/c mouse administered intraperitoneally 1 hr post bacterial challenge measured 3 days post infection; procedure, shortened: as §8
Candida albicans [15] = experiment: as §1, with “Fluconazole resistant” for “azole-susceptible”, “DSY3606” for “DSY294”, “tac1delta/delta ERG11-1/ERG11-1 (TAC1-5) genotype” for “CIp10 to restore URA3 function”; procedure, shortened: as §2
Candida albicans [16] = experiment: (§10) […] activity against Fluconazole resistant Candida albicans DSY3606 containing tac1delta/delta ERG11-1/ERG11-1 (TAC1-5) genotype infected in BALB/c mouse assessed as weight change administered intraperitoneally 1 hr post […] measured 3 days post infection
Candida albicans [17] = experiment: as §10, with “effect on infection outcome score” for “weight change”; procedure, shortened: as §6
Candida albicans [18] = experiment: Antibacterial activity against Fluconazole resistant Candida albicans DSY3606 containing tac1delta/delta ERG11-1/ERG11-1 (TAC1-5) genotype infected in BALB/c mouse administered intraperitoneally 1 hr post bacterial challenge measured 3 days post infection; procedure, shortened: as §8
Candida albicans [19] = experiment: Antibacterial activity against Fluconazole resistant Candida albicans DSY3706 containing tac1delta/delta ERG11-1/ERG11-1 genotype infected in BALB/c mouse assessed as reduction in kidney microbial burden administered intraperitoneally 1 hr post bacterial challenge measured 3 days post infection; procedure, shortened: as §2
Candida albicans [20] = experiment: Antibacterial activity against Fluconazole resistant Candida albicans DSY3706 containing tac1delta/delta ERG11-1/ERG11-1 genotype infected in BALB/c mouse assessed as weight change administered intraperitoneally 1 hr post bacterial challenge measured 3 days post infection; procedure, shortened: as §4
Candida albicans [21] = experiment: Antibacterial activity against Fluconazole resistant Candida albicans DSY3706 containing tac1delta/delta ERG11-1/ERG11-1 genotype infected in BALB/c mouse assessed as effect on infection outcome score administered intraperitoneally 1 hr post bacterial challenge measured 3 days post infection; procedure, shortened: as §6
Candida albicans [22] = experiment: Antibacterial activity against Fluconazole resistant Candida albicans DSY3706 containing tac1delta/delta ERG11-1/ERG11-1 genotype infected in BALB/c mouse administered intraperitoneally 1 hr post bacterial challenge measured 3 days post infection; procedure, shortened: as §8
Candida albicans [23] = experiment: Antibacterial activity against azole-susceptible Candida albicans DSY294 by EUCAST standards based broth microdilution method
Procedure, shortened: (§11)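 Cells grew overnight in YEPD at 30°C and were diluted to 5 × 10^4 cells/ml in RPMI 1640 (MOPS 0.165 M, pH 7, 2% glucose, 1% DMSO). Drug from aqueous stock was 100-fold diluted. Plates ran 24 h at 35°C and were read at 450 nm. MIC was the concentration giving >50% OD decrease versus drug-free control.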

Candida albicans [24] = experiment: Antibacterial activity against Fluconazole resistant Candida albicans DSY296 overexpressing multidrug transporter gene CDR1 and CDR2 and containing ERG11 G464S mutation by EUCAST standards based broth microdilution method; procedure, shortened: as §11
Candida albicans [25] = experiment: Antibacterial activity against Fluconazole resistant Candida albicans DSY3083 containing tac1delta/delta genotype by EUCAST standards based broth microdilution method; procedure, shortened: as §11
Candida albicans [26] = experiment: Antibacterial activity against Fluconazole resistant Candida albicans DSY3604 containing tac1delta/delta ERG11-1/ERG11-5 genotype by EUCAST standards based broth microdilution method; procedure, shortened: as §11
Candida albicans [27] = experiment: Antibacterial activity against Fluconazole resistant Candida albicans DSY3706 containing tac1delta/delta ERG11-1/ERG11-1 genotype by EUCAST standards based broth microdilution method; procedure, shortened: as §11
Candida albicans [28] = experiment: Antibacterial activity against Fluconazole resistant Candida albicans DSY3606 containing tac1delta/delta ERG11-1/ERG11-1 (TAC1-5) genotype by EUCAST standards based broth microdilution method; procedure, shortened: as §11
Candida albicans [29] = experiment: Antibacterial activity against Fluconazole resistant Candida albicans DSY3608 containing tac1delta/delta ERG11-1/ERG11-1 (TAC1-1) genotype by EUCAST standards based broth microdilution method; procedure, shortened: as §11
Candida albicans [30] = experiment: Antibacterial activity against Fluconazole resistant Candida albicans DSY3752 containing (TAC1-5/TAC1-5 ERG11-1/ERG11-1) genotype by EUCAST standards based broth microdilution method; procedure, shortened: as §11
Candida albicans [31] = experiment: Antibacterial activity against Fluconazole resistant Candida albicans DSY3083 containing tac1delta/delta genotype by EUCAST standards based broth microdilution method sCandida albicans DSY294
Candida albicans [32] = experiment: Antibacterial activity against Fluconazole resistant Candida albicans DSY3604 containing tac1delta/delta ERG11-1/ERG11-5 genotype by EUCAST standards based broth microdilution method sCandida albicans DSY294
Candida albicans [33] = experiment: […] activity against Fluconazole resistant Candida albicans DSY3706 containing tac1delta/delta ERG11-1/ERG11-1 genotype by EUCAST standards based broth microdilution method sCandida albicans DSY294
Candida albicans [34] = experiment: Antibacterial activity against Fluconazole resistant Candida albicans DSY3606 containing tac1delta/delta ERG11-1/ERG11-1 (TAC1-5) genotype by EUCAST standards based broth microdilution method sCandida albicans DSY294
Candida albicans [35] = experiment: […] activity against Fluconazole resistant Candida albicans DSY296 overexpressing multidrug transporter gene CDR1 and CDR2 and containing ERG11 G464S mutation by EUCAST standards based broth microdilution method relative to wildtype sCandida albicans DSY294

| Compound | fold change (FC) (Candida albicans [1]) | fold change (FC) (Candida albicans [2]) | MIC (Candida albicans [23]) | MIC (Candida albicans [24]) | MIC (Candida albicans [25]) | MIC (Candida albicans [26]) | MIC (Candida albicans [27]) | MIC (Candida albicans [28]) | MIC (Candida albicans [29]) | MIC (Candida albicans [30]) | fold change (FC) (Candida albicans [31]) | fold change (FC) (Candida albicans [32]) | fold change (FC) (Candida albicans [33]) | fold change (FC) (Candida albicans [34]) | fold change (FC) (Candida albicans [35]) | further results |
| --- | --- | --- | --- | --- | --- | --- | --- | --- | --- | --- | --- | --- | --- | --- | --- | --- |
| OC(Cn1cncn1)(Cn1cncn1)c1ccc(F)cc1F [FLUCONAZOLE] | 1 | 16 | 0.25 µg/mL (≈ 0.816 µM) | 64 µg/mL (≈ 209 µM) | 4 µg/mL (≈ 13.1 µM) | 2 µg/mL (≈ 6.53 µM) | 0.25 µg/mL (≈ 0.816 µM) | 4 µg/mL (≈ 13.1 µM) | 0.25 µg/mL (≈ 0.816 µM) | 4 µg/mL (≈ 13.1 µM) | 16 | 8 | 1 | 16 |  | MIC (Candida albicans [3]): 10 µg/mL; MIC (Candida albicans [4]): 1 µg/mL (≈ 3.27 µM); MIC (Candida albicans [5]): 3.5 µg/mL (≈ 11.4 µM); MIC (Candida albicans [6]): 3.5 µg/mL (≈ 11.4 µM); MIC (Candida albicans [7]): > 200 µg/mL; MIC (Candida albicans [8]): 120 µg/mL (≈ 392 µM); MIC (Candida albicans [9]): 200 µg/mL (≈ 653 µM); MIC (Candida albicans [10]): 200 µg/mL (≈ 653 µM); MIC (Candida albicans [11]): 10 µg/mL; MIC (Candida albicans [12]): 10 µg/mL (≈ 32.7 µM); MIC (Candida albicans [13]): 10 µg/mL (≈ 32.7 µM); MIC (Candida albicans [14]): 10 µg/mL (≈ 32.7 µM); MIC (Candida albicans [15]): 120 µg/mL; MIC (Candida albicans [16]): 120 µg/mL (≈ 392 µM); MIC (Candida albicans [17]): 120 µg/mL (≈ 392 µM); MIC (Candida albicans [18]): 120 µg/mL (≈ 392 µM); MIC (Candida albicans [19]): 3.5 µg/mL; MIC (Candida albicans [20]): 1 µg/mL (≈ 3.27 µM); MIC (Candida albicans [21]): 3.5 µg/mL (≈ 11.4 µM); MIC (Candida albicans [22]): 3.5 µg/mL (≈ 11.4 µM) |
| CCC(C)n1ncn(-c2ccc(N3CCN(c4ccc(OCC5COC(Cn6cncn6)(c6ccc(Cl)cc6Cl)O5)cc4)CC3)cc2)c1=O (centres undefined) [ITRACONAZOLE] | 2 | 16 | 0.0156 µg/mL (≈ 0.0221 µM) | 0.25 µg/mL (≈ 0.354 µM) | 0.031 µg/mL (≈ 0.0439 µM) | 0.031 µg/mL (≈ 0.0439 µM) | 0.0156 µg/mL (≈ 0.0221 µM) | 0.125 µg/mL (≈ 0.177 µM) | 0.031 µg/mL (≈ 0.0439 µM) | 0.25 µg/mL (≈ 0.354 µM) | 2 | 2 | 1 | 8 | 16 |  |
| CC[C@@H]([C@H](C)O)n1ncn(-c2ccc(N3CCN(c4ccc(OC[C@@H]5CO[C@@](Cn6cncn6)(c6ccc(F)cc6F)C5)cc4)CC3)cc2)c1=O [POSACONAZOLE] | 1 | 8 | 0.0312 µg/mL (≈ 0.0445 µM) | 0.25 µg/mL (≈ 0.357 µM) | 0.031 µg/mL (≈ 0.0442 µM) | 0.031 µg/mL (≈ 0.0442 µM) | 0.031 µg/mL (≈ 0.0442 µM) | 0.25 µg/mL (≈ 0.357 µM) | 0.031 µg/mL (≈ 0.0442 µM) | 0.25 µg/mL (≈ 0.357 µM) | 1 | 1 | 1 | 8 | 8 |  |
| C[C@@H](c1ncncc1F)[C@](O)(Cn1cncn1)c1ccc(F)cc1F [VORICONAZOLE] | 1 | 16 | 0.0078 µg/mL (≈ 0.0223 µM) | 2 µg/mL (≈ 5.73 µM) | 0.125 µg/mL (≈ 0.358 µM) | 0.0625 µg/mL (≈ 0.179 µM) | 0.0078 µg/mL (≈ 0.0223 µM) | 0.125 µg/mL (≈ 0.358 µM) | 0.0078 µg/mL (≈ 0.0223 µM) | 0.125 µg/mL (≈ 0.358 µM) | 16 | 8 | 1 | 16 | 256 |  |
